# Compound activity (PubChem)
# Sampled rows, rich in hits. Any-hit rate of the full collection: about 12%.
# Arbovirus inh: arbovirus infection inhibition; inhibition, % at 10 µM; arbovirus infection cell-based antiviral screen; hit rate 0.37% among 200,000; in the data active means inhibition above about 30%
# PKD1 inh: blocks activity of human protein kinase D1; PKD1 kinase fluorescence polarization assay; inhibition, % (no concentration beside the values); hit rate 0.056% among 200,000; AID 797
# CHOP inh: blocks CHOP induction under ER stress. inhibition, % at 10 µM. hit rate 3.8% among 220,000. CHO-K1 CHOP-promoter luciferase, tunicamycin-induced, 15-18 h;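 active means compounds that reduced the stress-induced luciferase reporter signal by more than about 70% of percent inhibition, limit read from the data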
# Rad51 HR inh: blocks human Rad51 in homologous recombination; Q06609; hRad51 DNA strand exchange, fluorescence dequenching; inhibition, % at 10 µM; hit rate 0.085% among 200,000;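 active means inhibition above 40% at the single screening dose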
#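 Material: hRad51 filaments on single-stranded DNA; Reagent: Donor/quencher-labelled 47-bp dsDNA substrate; Compound: 10 µM final, single point; Schedule: 37 °C 15-min filament assembly, 30-min compound preincubation, 15-min exchange; Technique: FRET fluorescence, excitation 485 nm, emission 520 nm; Benchmarks: control wells and blank wells on each plate.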
# Wee1 degr inh: human Wee1 degradation inhibition, primary screen | P30291 | HeLa Luc-Wee1K328M stability, luciferase luminescence; 100% = proteasome inhibitor MG132 effect | reporter increase, % at 5 µM | hit rate 1.2% among 220,000;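 active means activation above the mean of all tested compounds plus 3 SD, set per screening run, cut at about 8.8% in these data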;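 further: cells exposed to compound for 20 h before luminescence read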
# L major viab: Leishmania major promastigote growth inhibition. Leishmania major promastigotes, resazurin fluorescence viability. inhibition, % at 10 µM. hit rate 9% among 200,000. AID 1063;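 further: promastigotes grown with compound for 44 hours at 28 °C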
# Numbers stand for hits; i = inactive; nt = not tested or not shown. Unless noted, no stated cut-off is given here; in the data, active means inhibition above about 50%; inactive means the rest.
SMILES,Arbovirus inh,PKD1 inh,CHOP inh,Rad51 HR inh,Wee1 degr inh,L major viab
Cc1cccc(Nc2nnc(SCC(=O)Nc3cccnc3Cl)s2)c1,i,i,i,i,i,62.0
Fc1ccc2nc(Nc3ccccc3)sc2c1,i,i,i,i,11,i
CC1(c2ccccc2Cl)NC(=O)N(CC(=O)NCc2ccco2)C1=O (stereo unspecified),i,i,i,i,i,i
O=C(COc1ccc(S(=O)(=O)NC2CCCCC2)cc1)N1CCN(c2cccc(Cl)c2)CC1,i,i,79,i,i,i
O=C(N/N=C/c1cc([N+](=O)[O-])ccc1O)Nc1ccccc1,i,i,i,i,i,i
CCCCN(CCCC)S(=O)(=O)c1ccc(NC(=O)Cc2cccs2)cc1,i,i,82,i,i,i
COc1ccc(C2=CC(c3ccc(Cl)cc3)n3cnnc3N2)cc1OC (stereo unspecified),49.7,i,i,i,i,i
O=C(O)C(Cc1ccc(O)cc1)N1C(=O)C2CCCCC2C1=O (stereo unspecified),nt,nt,i,i,i,nt
COC(=O)C1=C(C)N(c2ccc(Cl)c(Cl)c2)C(=O)C1,i,i,nt,i,i,80
COc1ccccc1NC(=O)COc1ccc(Br)cc1CO,i,i,i,i,i,i
Cc1nn2c(C(F)(F)F)cc(-c3ccc(Cl)cc3)nc2c1C(=O)N1CCOCC1,i,i,i,i,i,92.0
COc1cc(C2C(C#N)=C(N)N(c3cccnc3)C3=C2C(=O)CCC3)ccc1O (stereo unspecified),i,i,i,i,i,i
CC(C)(C)OC(=O)NCCCC1=CC2=CC(=O)C(C)(OC(=O)C3CCCC3)C(=O)C2=CO1 (stereo unspecified),nt,nt,nt,i,nt,nt
O=C(NCCc1c[nH]c2ccccc12)C(=O)NCC(c1ccco1)N1CCN(c2ccccc2)CC1 (stereo unspecified),i,i,i,i,i,89.4
Cc1cc(Nc2cc(Cl)cc(Cl)c2)nc(N)n1,nt,nt,i,i,i,nt
Cc1ccc2c(Cn3cc(C(F)(F)F)cc(Cl)c3=O)cc(=O)oc2c1,i,i,i,i,i,52.5
CCOC(=O)C1CCN(C(=O)c2cccnc2Cl)CC1,i,i,i,i,i,i
CCN(CCO)C1CC(=O)N(c2ccccc2C)C1=O (stereo unspecified),i,i,i,i,i,59.8
CCOc1ccc(NC(=O)C(CC)NC(=O)c2ccccc2CO)cc1 (stereo unspecified),i,i,76,i,i,i
CC1(C)CC(N2CCCC2)=CC(=[N+]2CCCC2)C1,i,i,i,nt,i,99
Cn1c(N)c(C(=O)COc2ccc(Cl)cc2Cl)c(=O)n(C)c1=O,i,i,i,i,i,i
COc1ccccc1-n1c(=O)[nH]c2c(C(N)=O)nc(CC(C)C)nc21,i,i,i,i,i,i
S=C1Cc2ccccc2N1,nt,nt,107,i,i,nt
Cc1ccc(-c2nc(N/N=C/c3cccc([N+](=O)[O-])c3)c3ccccc3n2)cc1,i,i,80.7,i,i,i
CCC(C)NC(=O)CN(c1ccc(Cl)c(Cl)c1)S(C)(=O)=O (stereo unspecified),i,i,i,i,i,i
SMILES,Arbovirus inh,PKD1 inh,CHOP inh,Rad51 HR inh,Wee1 degr inh,L major viab
Cc1ccc(OCC(=O)N(Cc2ccccc2)C2CCS(=O)(=O)C2)c([N+](=O)[O-])n1 (stereo unspecified),i,i,i,i,i,i
CCCOc1ccc(CN(CCC#N)C(=S)NC(=O)c2ccccc2)cc1,i,i,i,i,i,84.8
Cc1nn(-c2cc(C(F)(F)F)ccc2Cl)c2nc(C(Cl)(Cl)Cl)[nH]c(=O)c12,nt,nt,i,nt,i,nt
O=C(O)c1nn(-c2cccc(Cl)c2)c(=O)cc1O,i,i,i,i,i,i
Cc1cc(C=NCCCO)c(C)n1-c1cc(Cl)ccc1Cl,i,i,i,i,i,i
COC(=O)c1c(NC(=O)c2c(-c3ccccc3Cl)noc2C)sc2c1CCC2,i,i,81,nt,i,i
Cc1cccc(N2CCN(CC(=O)Nc3ccc(-n4cnnn4)cc3)CC2)c1C,i,i,94,i,i,i
CN(C)c1nc(N/N=C\c2ccc(Cl)c([N+](=O)[O-])c2)nc(Nc2ccc(F)cc2)n1,nt,i,nt,i,i,97
CCOC(=O)c1c(-c2ccc(F)cc2)csc1NC(=O)C1CC=CCC1C(=O)O (stereo unspecified),i,i,i,i,i,i
C=CCc1ccccc1OCCn1ccnc1,i,i,i,i,i,i
Cc1ccc(SCc2[nH]nc3c2C(c2ccco2)C(C#N)=C(N)O3)cc1 (stereo unspecified),i,i,i,i,i,62
Cc1ccc(NC(=S)N(C)Cc2cn(C)c3ccccc23)cc1,i,i,i,i,i,63.0
COc1ccc(N(CC(=O)NCCSC2CCCCC2)S(C)(=O)=O)c(OC)c1,i,i,i,i,i,i
Cn1c(=O)c(C(=O)COC(=O)c2cc(-c3ccco3)nc3ccccc23)c(N)n(CC2CC2)c1=O,i,i,i,nt,i,62
NS(=O)(=O)c1ccc(NS(=O)(=O)c2ccc(NC(=S)Nc3ccccc3)cc2)cc1,i,i,i,i,i,i
CCCCCCCCOC(=O)/C=C/c1c(C)[nH]c(=O)[nH]c1=O,i,i,i,i,i,93
COC(=O)c1ccccc1NC(=S)N(Cc1ccc2c(c1)OCO2)Cc1cc2ccc(C)cc2[nH]c1=O,i,i,i,i,i,97
COc1cccc(-c2nnc(NC(=O)C3CCCCC3)o2)c1,i,i,i,i,i,66.3
N#Cc1nnn(-c2cc(Cl)cc(Cl)c2)c1N,nt,nt,i,i,i,nt
CCn1c2ccccc2c2cc(NC(=O)CSc3nnc(-c4cccc(OC)c4)n3N)ccc21,i,i,i,i,i,i
O=C1CCCC2=C1C(c1cccs1)n1nc(SCc3ccccc3F)nc1N2 (stereo unspecified),i,i,i,i,i,91
NNC(=O)CCc1nc2ccccc2[nH]1,i,i,i,i,i,i
CN(C(=O)c1coc(=O)c2ccccc12)c1ccc(F)cc1,i,i,i,nt,i,i
Cc1cc(C)nc(-n2nc(C)c3c(C(F)(F)F)cc(=O)[nH]c32)n1,i,i,i,i,i,i
COc1cccc(-c2cc3nc4c(c(N5CCC6(CC5)OCCO6)n3n2)CCC4)c1,i,i,i,i,i,i
SMILES,Arbovirus inh,PKD1 inh,CHOP inh,Rad51 HR inh,Wee1 degr inh,L major viab
COc1ccc(S(=O)(=O)N2CCOCC2)cc1NC(=O)CSc1n[nH]c(C(C)C)n1,i,i,i,i,i,i
CC(C)N(C(=O)c1ccc2nc3c4ccccc4c4ccccc4c3nc2c1)C(C)C,nt,i,nt,nt,i,i
Cn1cc(CN2C[C@H]3CC[C@H]2C3)c(-c2ccccc2F)n1,i,i,i,i,i,i
Cc1cc(C)cc(NS(=O)(=O)c2ccc(NC(=S)Nc3ccccc3)cc2)c1,i,i,i,i,i,82
O=c1[nH]c(N/N=C\c2ccc(F)cc2)nc2ccccc12,i,i,i,i,i,65
CC(C)C(OC(=O)c1oc2ccccc2c1CSC1CCCCC1)C(=O)NC(N)=O (stereo unspecified),i,i,i,i,i,i
CCOc1ccc(C2CC(=O)NC(SC)=C2C#N)cc1 (stereo unspecified),i,i,i,i,i,i
